# Experimental data taken from BindingDB's records for doi:10.1021/jm00111a027 (Merck Sharp & Dohme Research Laboratories, 1991).
# Residues, ends and D or L forms follow the SMILES beside them. *: point of attachment. X10 = CCCOC[C@H](CC(C)C)N*
# Target: Gastrin-releasing peptide receptor (Mus musculus, UniProt P21729)
# Test: Compound was evaluated for mitogenic inhibition against Swiss 3T3 murine fibroblast cells.
# Method in brief: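 Swiss 3T3 monolayers grown to confluence, then serum-starved in serum-free DMEM for 48 h. Antagonist added together with 3 nM N-acetyl-GRP-20-27 amide and 23 nM [3H]thymidine. After a further 48 h, cells detached with trypsin/5 mM EDTA and filter-harvested; [3H]thymidine uptake measured. IC50 is the mean of at least two independent experiments.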
# Chain of Gastrin-releasing peptide receptor (P21729 whole entry): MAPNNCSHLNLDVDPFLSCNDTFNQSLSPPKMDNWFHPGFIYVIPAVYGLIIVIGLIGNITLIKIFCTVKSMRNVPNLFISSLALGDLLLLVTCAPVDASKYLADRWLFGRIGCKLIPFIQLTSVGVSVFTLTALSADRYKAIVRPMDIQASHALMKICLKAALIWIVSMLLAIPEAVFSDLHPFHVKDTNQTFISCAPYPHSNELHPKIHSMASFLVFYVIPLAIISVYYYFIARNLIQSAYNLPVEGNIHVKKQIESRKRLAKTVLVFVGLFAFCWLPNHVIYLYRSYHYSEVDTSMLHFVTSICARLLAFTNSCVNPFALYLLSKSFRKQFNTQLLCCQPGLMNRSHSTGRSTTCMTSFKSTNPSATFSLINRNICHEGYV
structure (smiles),measurement,value
CCCOC[C@H](CC(C)C)NC(=O)[C@H](Cc1c[nH]cn1)NC(=O)CNC(=O)[C@@H](NC(=O)[C@H](C)NC(=O)[C@H](Cc1c[nH]c2ccccc12)NC(=O)[C@H](Cc1c[nH]cn1)NC(C)=O)C(C)C [2-{2-[2-[2-Acetylamino-3-(3H-imidazol-4-yl)-propionylamino]-3-(1H-indol-3-yl)-propionylamino]-propionylamino}-N-{[2-(3H-imidazol-4-yl)-1-(3-methyl-1-propoxymethyl-butylcarbamoyl)-ethylcarbamoyl]-methyl}-3-methyl-butyramide] (Ac-HWAVGH-X10),IC50,18 nM
